Calls of active or inactive are those of the source. No cut-off for these calls is given here.
Tests used:
[1] = tested on: Mus musculus; experiment: Anticonvulsant activity in mouse CF1 albino assessed as inhibition of minimal electric shock-induced seizure at 30 mg/kg, ip after 4 hrs; format: functional, organism-based; design: dose 30 mg/kg
In short: (§1)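 6 Hz psychomotor seizure model in male CF-1 albino mice dosed i.p. Four mice per time point (0.25, 0.5, 1, 2, 4 h) received corneal-electrode current of 32 mA for 3 s. Untreated mice show a minimal clonic phase followed by stereotyped automatistic behaviour. Results given as number protected out of 4.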

[2] = tested on: Mus musculus; experiment: Anticonvulsant activity in mouse CF1 albino assessed as inhibition of minimal electric shock-induced seizure at 30 mg/kg, ip after 0.5 hrs; format: functional, organism-based; design: dose 30 mg/kg; in short: as §1
[3] = tested on: Mus musculus; experiment: Anticonvulsant activity in mouse CF1 albino assessed as inhibition of minimal electric shock-induced seizure at 30 mg/kg, ip after 2 hrs; format: functional, organism-based; design: dose 30 mg/kg; in short: as §1
[4] = tested on: Mus musculus; experiment: Anticonvulsant activity in mouse CF1 albino assessed as inhibition of minimal electric shock-induced seizure at 30 mg/kg, ip after 0.25 hrs; format: functional, organism-based; design: dose 30 mg/kg; in short: as §1
[5] = tested on: Mus musculus; experiment: Anticonvulsant activity in mouse CF1 albino assessed as inhibition of minimal electric shock-induced seizure at 30 mg/kg, ip after 1 hr; format: functional, organism-based; design: dose 30 mg/kg; in short: as §1
[6] = tested on: Mus musculus; experiment: Anticonvulsant activity in mouse CF1 albino assessed as inhibition of minimal electric shock-induced seizure at 100 mg/kg, ip after 1 hr; format: functional, organism-based; design: dose 100 mg/kg; in short: as §1
[7] = tested on: Mus musculus; experiment: Anticonvulsant activity in mouse CF1 albino assessed as inhibition of minimal electric shock-induced seizure at 50 mg/kg, ip after 0.25 hrs; format: functional, organism-based; design: dose 50 mg/kg; in short: as §1
[8] = tested on: Mus musculus; experiment: Anticonvulsant activity in mouse CF1 albino assessed as inhibition of maximal electric shock-induced seizure at 300 mg/kg, ip after 4 hrs; format: functional, organism-based; design: dose 300 mg/kg
In short: (§2)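 Male CF-1 albino mice (18–25 g); compound suspended in 0.5% methyl cellulose/water or PEG 200, given i.p. at 30, 100 and 300 mg/kg (0.01 mL/g). Tested 0.5 or 4 h after dosing. Protection = abolition of hind limb tonic extensor component of MES seizure.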

[9] = tested on: Mus musculus; experiment: Anticonvulsant activity in mouse CF1 albino assessed as inhibition of subcutaneous metrazole-induced seizure at 300 mg/kg, ip after 4 hrs; format: functional, organism-based; design: dose 300 mg/kg
[10] = tested on: Mus musculus; experiment: Neurotoxicity against mouse CF1 albino assessed as minimal motor impairment at 300 mg/kg, ip after 0.5 hrs by rotord test; format: toxicity, organism-based; design: dose 300 mg/kg, route intraperitoneal; conditions: in vivo
In short: (§3)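 Rotorod minimal motor impairment in male CF-1 albino mice (18–25 g) after i.p. dosing at 30, 100 or 300 mg/kg in 0.5% methyl cellulose/water or PEG 200. Mice placed on a rod rotating at 6 rpm at 0.5 or 4 h. Value is minimum dose causing impairment in at least one mouse.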

[11] = tested on: Mus musculus; experiment: Anticonvulsant activity in mouse CF1 albino assessed as inhibition of minimal electric shock-induced seizure at 50 mg/kg, ip after 2 hrs; format: functional, organism-based; design: dose 50 mg/kg; in short: as §1
[12] = tested on: Mus musculus; experiment: Anticonvulsant activity in mouse CF1 albino assessed as inhibition of minimal electric shock-induced seizure at 100 mg/kg, ip after 4 hrs; format: functional, organism-based; design: dose 100 mg/kg; in short: as §1
[13] = tested on: Mus musculus; experiment: Neurotoxicity against mouse CF1 albino assessed as minimal motor impairment at 300 mg/kg, ip after 4 hrs by rotord test; format: toxicity, organism-based; design: dose 300 mg/kg, route intraperitoneal; conditions: in vivo; in short: as §3
[14] = tested on: Mus musculus; experiment: Anticonvulsant activity in ip dosed mouse CF1 albino assessed as inhibition of subcutaneous metrazole-induced seizure after 0.5 hrs; format: functional
[15] = tested on: Mus musculus; experiment: Anticonvulsant activity in mouse CF1 albino assessed as inhibition of maximal electric shock-induced seizure at 300 mg/kg, ip after 0.5 hrs; format: functional, organism-based; design: dose 300 mg/kg; in short: as §2
[16] = tested on: Mus musculus; experiment: Anticonvulsant activity in mouse CF1 albino assessed as inhibition of minimal electric shock-induced seizure at 50 mg/kg, ip after 1 hr; format: functional, organism-based; design: dose 50 mg/kg; in short: as §1
[17] = tested on: Mus musculus; experiment: Anticonvulsant activity in mouse CF1 albino assessed as inhibition of minimal electric shock-induced seizure at 50 mg/kg, ip after 4 hrs; format: functional, organism-based; design: dose 50 mg/kg; in short: as §1
[18] = tested on: Mus musculus; experiment: Anticonvulsant activity in mouse CF1 albino assessed as inhibition of minimal electric shock-induced seizure at 50 mg/kg, ip after 0.5 hrs; format: functional, organism-based; design: dose 50 mg/kg; in short: as §1
[19] = tested on: Mus musculus; experiment: Anticonvulsant activity in ip dosed mouse CF1 albino assessed as inhibition of subcutaneous metrazole-induced seizure after 4 hrs; format: functional
[20] = tested on: Mus musculus; experiment: Anticonvulsant activity in mouse CF1 albino assessed as inhibition of subcutaneous metrazole-induced seizure at 300 mg/kg, ip after 0.5 hrs; format: functional, organism-based; design: dose 300 mg/kg
[21] = tested on: Mus musculus; experiment: Anticonvulsant activity in mouse CF1 albino assessed as inhibition of minimal electric shock-induced seizure at 100 mg/kg, ip after 2 hrs; format: functional, organism-based; design: dose 100 mg/kg; in short: as §1
[22] = tested on: Mus musculus; experiment: Anticonvulsant activity in mouse CF1 albino assessed as inhibition of minimal electric shock-induced seizure at 100 mg/kg, ip after 0.25 hrs; format: functional, organism-based; design: dose 100 mg/kg; in short: as §1
[23] = tested on: Mus musculus; experiment: Anticonvulsant activity in ip dosed mouse CF1 albino assessed as inhibition of maximal electric shock-induced seizure after 4 hrs; format: functional; in short: as §2
[24] = tested on: Mus musculus; experiment: Neurotoxicity against ip dosed mouse CF1 albino assessed as minimal motor impairment after 0.5 hrs by rotord test; format: toxicity, organism-based; conditions: in vivo; in short: as §3
[25] = tested on: Mus musculus; experiment: Neurotoxicity against ip dosed mouse CF1 albino assessed as minimal motor impairment after 4 hrs by rotord test; format: toxicity, organism-based; conditions: in vivo; in short: as §3
[26] = tested on: Mus musculus; experiment: Anticonvulsant activity in ip dosed mouse CF1 albino assessed as inhibition of maximal electric shock-induced seizure after 0.5 hrs; format: functional; in short: as §2

Row | SMILES | Activity [8] | Activity [9] | Activity [10] | Activity [12] | Activity [13] | Activity [15] | Activity [20] | Activity [24] [mg/kg] | further results
1 | CCCCCCCOc1c(C(=O)N/N=C(\C)c2cccs2)sc(C(=O)N/N=C(\C)c2cccs2)c1OCCCCCCC |  |  |  |  |  |  |  |  | Activity [1]: inactive; Activity [2]: inactive; Activity [3]: inactive; Activity [4]: inactive; Activity [5]: inactive; Activity [6]: inactive
2 | CCCCCCCOc1c(C(=O)N/N=C/c2ccccc2)sc(C(=O)N/N=C/c2ccccc2)c1OCCCCCCC | inactive | inactive | Not Active | inactive | Not Active | inactive |  |  | Activity [7]: inactive; Activity [11]: inactive; Activity [14]: 300 mg/kg; Activity [16]: inactive; Activity [17]: inactive; Activity [18]: inactive
3 | CCCOc1c(C(=O)N/N=C/c2ccccc2O)sc(C(=O)N/N=C/c2ccccc2O)c1OCCC | inactive |  | Not Active | inactive | Not Active | inactive | inactive |  | Activity [19]: 300 mg/kg; Activity [21]: inactive; Activity [22]: inactive
4 | C/C(=N\NC(=O)c1sc(C(=O)N/N=C(\C)c2cccs2)c(OCc2ccccc2)c1OCc1ccccc1)c1cccs1 |  | inactive | Not Active |  | Not Active | inactive | inactive |  | Activity [23]: 300 mg/kg
5 | CCCOc1c(C(=O)N/N=C2/C(=O)Nc3ccccc32)sc(C(=O)N/N=C2/C(=O)Nc3ccccc32)c1OCCC |  | inactive |  | inactive |  | inactive | inactive | 100 | Activity [23]: 300 mg/kg; Activity [21]: inactive; Activity [25]: 300 mg/kg; Activity [6]: inactive
6 | O=C(N/N=C/c1ccccc1)c1sc(C(=O)N/N=C/c2ccccc2)c(OCc2ccccc2)c1OCc1ccccc1 | inactive |  | Not Active |  | Not Active |  | inactive |  | Activity [19]: 300 mg/kg; Activity [26]: 300 mg/kg; Activity [2]: inactive; Activity [3]: inactive; Activity [4]: inactive; Activity [5]: inactive
7 | CCCOc1c(C(=O)N/N=C/c2ccc([N+](=O)[O-])cc2)sc(C(=O)N/N=C/c2ccc([N+](=O)[O-])cc2)c1OCCC | inactive | inactive |  |  | Not Active | inactive | inactive | 100 | 
8 | CCCCCCCOc1c(C(=O)N/N=C/c2cc(OC)c(OC)c(OC)c2)sc(C(=O)N/N=C/c2cc(OC)c(OC)c(OC)c2)c1OCCCCCCC |  |  |  |  |  |  |  |  | Activity [22]: inactive
9 | CCCCCCCOc1c(C(=O)NN)sc(C(=O)NN)c1OCCCCCCC |  | inactive | Not Active |  | Not Active | inactive | inactive |  | Activity [23]: 100 mg/kg
10 | CCCOc1c(C(=O)N/N=C(/C)c2ccsc2)sc(C(=O)N/N=C(/C)c2ccsc2)c1OCCC |  |  |  | inactive |  |  |  |  | Activity [22]: inactive
11 | O=C(N/N=C/c1ccc([N+](=O)[O-])cc1)c1sc(C(=O)N/N=C/c2ccc([N+](=O)[O-])cc2)c(OCc2ccccc2)c1OCc1ccccc1 | inactive | inactive |  |  | Not Active | inactive | inactive | 100 | 
12 | CCCOc1c(C(=O)N/N=C/c2ccccc2OC)sc(C(=O)N/N=C/c2ccccc2OC)c1OCCC | inactive | inactive |  |  | Not Active | inactive | inactive | 100 | 

Reference: ChEMBL document CHEMBL1155262, “A new class of anticonvulsants possessing 6 Hz activity: 3,4-dialkyloxy thiophene bishydrazones” (Eur J Med Chem, 2009)
